We go through 26 compounds from ChEMBL document CHEMBL3046818, “Photosynthesis-Inhibiting efficiency of 4-chloro-2-(chlorophenylcarbamoyl)phenyl alkylcarbamates” (Bioorg Med Chem Lett, 2011).

Data set [1] has as its target Photosystem II protein D1 (Spinacia oleracea, UniProt P69560). Kind of data set: Inhibition of photosystem II in Spinacia oleracea (spinach) chloroplasts assessed as reduction of photosynthetic electron transport. Put shortly:
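PET in spinach chloroplasts read spectrophotometrically as DCPIP photoreduction in a chloroplast suspension at pH 7.2. Read within 2 min after adding the carbamate solution in DMSO. IC50 is the molar concentration giving a 50% decrease in activity relative to the untreated control.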

The nature of data set [2]: Lipophilicity, log K of the compound. In kind it is physicochemical. The note with it: RP-HPLC capacity factor, C18 column, methanol mobile phase. Put shortly: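 Lipophilicity measured by RP-HPLC as capacity factor k, reported as log k.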
The nature of data set [3]: Chemical stability of the compound in aqueous buffer solutions at acidic pH by HPLC analysis. In kind it is physicochemical.
A short description of data set [4]: Half life in aqueous buffer solutions at pH 7 by HPLC analysis. In kind it is ADME. Particulars: aqueous buffer solution.
Data set [5] in a line: Half life in aqueous buffer solutions at pH 7.4 by HPLC analysis. In kind it is ADME. Particulars: aqueous buffer solution.
For data set [6], the target named is Photosystem II protein D1 (Spinacia oleracea) (UniProt P69560). Kind of data set: Inhibition of photosystem II in Spinacia oleracea (spinach) chloroplasts assessed as restoration of photosynthetic electron transport relative to control in presence of DPC. Set-up: scale not given: the % may be the effect or the level left. In a few lines:
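Spinach chloroplasts were first treated with the carbamate, then given the artificial PS 2 donor 1,5-diphenylcarbazide (DPC). PET activity was then measured and expressed as % of the untreated control.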

Broadly, the IC50 is the concentration at which inhibition is half-maximal. With `CN(C)C(=O)Nc1ccc(Cl)c(Cl)c1` [DCMU], the IC50 in data set [1] was determined as 1.9 µM. In addition, the “log K” value in data set [2] is given as 0.47.

As a reminder, the half-life is the time needed for the level to fall by half in the phase considered. Turning to `CCCCCCCCCNC(=O)Oc1ccc(Cl)cc1C(=O)Nc1ccc(Cl)c(Cl)c1`, the IC50 in data set [1] came to 506 µM. The Stability entry in data set [3] is recorded as “Stable”. In addition, the figures for the half-life in data set [4] and in data set [5] were 64 h and 43 h, respectively. Besides, the “log K” value in data set [2] stood at 1.088.

Regarding `CCCCCCNC(=O)Oc1ccc(Cl)cc1C(=O)Nc1cccc(Cl)c1`, the IC50 in data set [1] came to 5.3 µM. For the same compound, in data set [3], the Stability entry is on record as “Stable”. Further, the half-life is 64 h in data set [4] and 43 h in data set [5]. Moreover, the “log K” value in data set [2] is recorded as 0.7758.

Turning to `CCCCCCCCCNC(=O)Oc1ccc(Cl)cc1C(=O)Nc1ccc(Cl)cc1`, the IC50 in data set [1] is 8 µM. The Stability entry in data set [3] was “Stable”. Also, the half-life was 64 h in data set [4] and 43 h in data set [5]. Further, in data set [2], the “log K” value was found to be 0.7919.

Take `CCCCCCCNC(=O)Oc1ccc(Cl)cc1C(=O)Nc1ccc(Cl)cc1`: the IC50 in data set [1] was found to be 7.1 µM. For the same compound, the Stability result in data set [3] is listed as “Stable”. Moreover, the values for the half-life in data set [4] and in data set [5] were 64 h and 43 h, respectively. The “log K” value in data set [2] is 0.7872.

Consider `CCCCCNC(=O)Oc1ccc(Cl)cc1C(=O)Nc1ccc(Cl)c(Cl)c1`, for which the IC50 in data set [1] turned out to be 99.2 µM. Further, the Stability result in data set [3] is “Stable”. For the same compound, the figures for the half-life in data set [4] and in data set [5] were 64 h and 43 h, respectively. Further, in data set [2], the “log K” value is reported as 1.0601.

In the case of `CCCCCCCCCNC(=O)Oc1ccc(Cl)cc1C(=O)Nc1cccc(Cl)c1`, in data set [1], the IC50 amounted to 15.4 µM. The Stability entry in data set [3] is recorded as “Stable”. The half-life in data set [4] was 64 h; in data set [5] it was 43 h. In data set [2], the “log K” value worked out at 0.7837.

As to `CCCCCNC(=O)Oc1ccc(Cl)cc1C(=O)Nc1ccc(Cl)cc1`, in data set [1], the IC50 worked out at 6.3 µM. In addition, the Stability result in data set [3] is “Stable”. The half-life is 64 h in data set [4] and 43 h in data set [5]. In addition, the “log K” value in data set [2] is 0.7838.

Consider `CCCCCNC(=O)Oc1ccc(Cl)cc1C(=O)Nc1cccc(Cl)c1`, for which, in data set [1], the IC50 was determined as 5.4 µM. In addition, in data set [3], the Stability result was “Stable”. For the same compound, the results for the half-life in data set [4] and in data set [5] were 64 h and 43 h, respectively. The “log K” value in data set [2] amounted to 0.7732.

Consider `CCNC(=O)Oc1ccc(Cl)cc1C(=O)Nc1ccc(Cl)c(Cl)c1`, for which the IC50 in data set [1] worked out at 82.3 µM. For the same compound, the Stability result in data set [3] is “Stable”. In addition, the half-life in data set [4] is 64 h; in data set [5] it was 43 h. In addition, the “log K” value in data set [2] stood at 1.0234.

On to `CCCCCCCCNC(=O)Oc1ccc(Cl)cc1C(=O)Nc1cccc(Cl)c1`, for which the IC50 in data set [1] was found to be 10.1 µM. Also, the Stability entry in data set [3] is reported as “Stable”. In addition, the figures for the half-life in data set [4] and in data set [5] were 64 h and 43 h, respectively. Moreover, the “log K” value in data set [2] is on record as 0.7831.

In the case of `CCCCCCNC(=O)Oc1ccc(Cl)cc1C(=O)Nc1ccc(Cl)cc1`, the concentration for half-maximal inhibition (IC50) in data set [1] turned out to be 6.3 µM. In addition, the Stability entry in data set [3] is recorded as “Stable”. Further, the figures for the half-life in data set [4] and in data set [5] were 64 h and 43 h, respectively. Besides, the “log K” value in data set [2] is given as 0.7859.

Take `CCCCCCCCCCNC(=O)Oc1ccc(Cl)cc1C(=O)Nc1ccc(Cl)c(Cl)c1`: the Stability result in data set [3] is listed as “Stable”. The half-life in data set [4] is 64 h; in data set [5], 43 h. The “log K” value in data set [2] amounted to 1.0894.

With `CCCCCCCCCCNC(=O)Oc1ccc(Cl)cc1C(=O)Nc1ccc(Cl)cc1`, the IC50 in data set [1] was 8.4 µM. For the same compound, the Stability result in data set [3] is on record as “Stable”. The half-life in data set [4] is 64 h; in data set [5] it was 43 h. In data set [2], the “log K” value is 0.7942.

Turning to `CCCCCCCCNC(=O)Oc1ccc(Cl)cc1C(=O)Nc1ccc(Cl)cc1`, the IC50 in data set [1] was found to be 7.4 µM. In addition, the Stability result in data set [3] is “Stable”. The half-life in data set [4] was 64 h; in data set [5], 43 h. Also, the “log K” value in data set [2] came out at 0.7899.

As to `CCCCCCCCNC(=O)Oc1ccc(Cl)cc1C(=O)Nc1ccc(Cl)c(Cl)c1`, the IC50 in data set [1] came to 432 µM. Moreover, in data set [3], the Stability result is on record as “Stable”. Further, the half-life in data set [4] was 64 h; in data set [5], 43 h. For the same compound, the “log K” value in data set [2] is reported as 1.0845.

`CCCCCCCNC(=O)Oc1ccc(Cl)cc1C(=O)Nc1cccc(Cl)c1`: the IC50 in data set [1] is 4.9 µM. Besides, the Stability result in data set [3] was “Stable”. Moreover, the figures for the half-life in data set [4] and in data set [5] were 64 h and 43 h, respectively. Also, the “log K” value in data set [2] is 0.7772. Moreover, the Activity in data set [6] came out at 94%.

Regarding `CCCCCCCNC(=O)Oc1ccc(Cl)cc1C(=O)Nc1ccc(Cl)c(Cl)c1`, the half-maximal inhibitory concentration (IC50) in data set [1] was found to be 169 µM. Also, the Stability entry in data set [3] is reported as “Stable”. Further, the figures for the half-life in data set [4] and in data set [5] were 64 h and 43 h, respectively. In data set [2], the “log K” value was 1.0667.

With `CCCCCCNC(=O)Oc1ccc(Cl)cc1C(=O)Nc1ccc(Cl)c(Cl)c1`, the IC50 in data set [1] stood at 144 µM. Besides, in data set [3], the Stability result is reported as “Stable”. Further, in data set [2], the “log K” value came to 1.0611.

As to `CCNC(=O)Oc1ccc(Cl)cc1C(=O)Nc1cccc(Cl)c1`, in data set [1], the IC50 is 15.6 µM. Also, the Stability entry in data set [3] is given as “Stable”. The figures for the half-life in data set [4] and in data set [5] were 64 h and 43 h, respectively. Also, in data set [2], the “log K” value worked out at 0.7523.

As to `CCCCCCCCCCCNC(=O)Oc1ccc(Cl)cc1C(=O)Nc1ccc(Cl)cc1`, the IC50 in data set [1] came to 10.5 µM. Further, in data set [3], the Stability result is recorded as “Stable”. The results for the half-life in data set [4] and in data set [5] were 64 h and 43 h, respectively. The “log K” value in data set [2] turned out to be 0.7947.

As for `CCCCCCCCCCCNC(=O)Oc1ccc(Cl)cc1C(=O)Nc1ccc(Cl)c(Cl)c1`, in data set [3], the Stability result is given as “Stable”. For the same compound, the values for the half-life in data set [4] and in data set [5] were 64 h and 43 h, respectively. In addition, in data set [2], the “log K” value came out at 1.0903.

Take `CCCCCCCCCCNC(=O)Oc1ccc(Cl)cc1C(=O)Nc1cccc(Cl)c1`: in data set [1], the IC50 is 15.8 µM. Further, the Stability entry in data set [3] was “Stable”. The half-life in data set [4] was 64 h; in data set [5], 43 h. In addition, in data set [2], the “log K” value worked out at 0.7873.

In the case of `CCCCNC(=O)Oc1ccc(Cl)cc1C(=O)Nc1cccc(Cl)c1`, in data set [1], the IC50 turned out to be 13.4 µM. Besides, the Stability entry in data set [3] is “Stable”. Further, the values for the half-life in data set [4] and in data set [5] were 64 h and 43 h, respectively. Further, the “log K” value in data set [2] turned out to be 0.7611.

`CCCCCCCCCCCNC(=O)Oc1ccc(Cl)cc1C(=O)Nc1cccc(Cl)c1`: the IC50 in data set [1] amounted to 18.3 µM. The Stability result in data set [3] is reported as “Stable”. The half-life in data set [4] is 64 h; in data set [5], 43 h. Also, the “log K” value in data set [2] stood at 0.7902.

`CCNC(=O)Oc1ccc(Cl)cc1C(=O)Nc1ccc(Cl)cc1`: the IC50 in data set [1] stood at 9.7 µM. In data set [3], the Stability entry is “Stable”. The values for the half-life in data set [4] and in data set [5] were 64 h and 43 h, respectively. Also, in data set [2], the “log K” value stood at 0.7695. In addition, in data set [6], the Activity worked out at 94%.
